As a reminder, the CC50 is the concentration at which the toxic effect on the cells reaches its halfway point. A word on the EC50: it is the concentration needed to bring the measured effect to its halfway point. Usually LD50 stands for the dose expected to kill half of the subjects tested. For orientation: solubility means the dissolved amount per volume that the medium holds. Broadly, the inhibition is the share of the control response that was lost under treatment. Lower therefore signals a weak effect.

We go through 8 compounds from ChEMBL document CHEMBL5046236, “Synthesis and structure-activity relationship study of new biaryl amide derivatives and their inhibitory effects against hepatitis C virus” (Eur J Med Chem, 2022).

A short description of data set [1]: Selectivity index, ratio of CC50 for cytotoxicity against human Huh7.5 cells to EC50 for antiviral activity against Hepatitis C virus infected in human Huh7.5 cells. The class given is toxicity, cell-based. The following applies: read-out: Ratio CC50/EC50.
The nature of data set [2]: (§1) Cytotoxicity against human Huh7.5 cells assessed as inhibition of cell growth measured after 96 hrs by MTT assay. The class given is toxicity, cell-based, Huh-7.5. To be noted: Huh7.5 cells. The gist of the method: (§2)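 Huh7.5 cells in DMEM with 10% heat-inactivated FBS, seeded at 3.0 × 10⁴ cells/cm²; after 24 h, fresh medium with compound added (DMSO stocks, eight 1:5 serial dilutions).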
A general note: Tetrazolium assays rely on reduction of a dye to a coloured formazan, in cell work by metabolically active cells.

The next data set has as its system Hepatitis C virus. Nature of the data set: Antiviral activity against Hepatitis C virus infected in human Huh7.5 cells assessed as inhibition of viral replication incubated for 72 hrs by qRT-PCR analysis. The class given is functional, organism-based, Hepacivirus hominis. The following applies: Huh7.5, 72 h.
In the next data set the test system is Huh-7.5. The description is as §1. The class given is toxicity, cell-based. The following applies: huh-7.5, 96 h. The gist of the method: as §2
A short description of data set [3]: Acute toxicity in ip dosed Kunming mouse assessed as lethal dose measured after 7 days. To be noted: in vivo, 168 h, time 7 day. The class given is organism-based. The gist of the method: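 Single intraperitoneal dose at 50, 100, 150 or 200 mg/kg, n = 6 per group. Animals watched closely for 7 days. Median lethal dose (LD₅₀) estimated from deaths across the dose groups.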

Data set [4] in a line: Aqueous Solubility of compound at pH 7 measured after 10 mins by HPLC-UV analysis. The following applies: buffer. The class given is physicochemical.
The target in data set [5] is DNA dC->dU-editing enzyme APOBEC-3G (Homo sapiens) (UniProt Q9HC16). Nature of the data set: Inhibition of Vif-mediated human A3G degradation in HEK-293T cells cotransfected with hA3G and Vif at 20 uM by western blot analysis relative to control. The class given is cell-based. The method in brief: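 293T cells cotransfected with hA3G and Vif expression vectors, then treated with compounds at 20 μM; MG132 proteasome inhibitor as positive control, DMSO-treated cells as comparator for hA3G degradation.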
(In western blotting, separated proteins are transferred to a membrane and probed.)

A value given as a limit tells only on which side of the number the result lay.

Sequence of DNA dC->dU-editing enzyme APOBEC-3G (Homo sapiens) (Q9HC16 whole entry): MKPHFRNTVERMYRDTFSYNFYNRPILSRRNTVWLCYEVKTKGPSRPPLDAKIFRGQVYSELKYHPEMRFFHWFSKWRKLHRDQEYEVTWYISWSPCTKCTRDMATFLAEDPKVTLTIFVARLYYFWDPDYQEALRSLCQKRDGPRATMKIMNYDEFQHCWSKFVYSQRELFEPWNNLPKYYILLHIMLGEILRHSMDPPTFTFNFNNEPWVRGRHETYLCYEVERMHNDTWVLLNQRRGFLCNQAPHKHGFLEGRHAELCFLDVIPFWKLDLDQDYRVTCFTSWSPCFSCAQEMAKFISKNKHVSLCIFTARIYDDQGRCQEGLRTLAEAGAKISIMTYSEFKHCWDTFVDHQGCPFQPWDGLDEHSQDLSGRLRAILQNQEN

`CN1CCN(Cc2ccc(NC(=O)c3ccc(OCCCCl)c([N+](=O)[O-])c3)cn2)CC1`: the selectivity ratio in data set [1] worked out at 151. Further, the cytotoxic concentration (CC50) at 96 h in data set [2] was found to be 12.6 µM. Further, in the data set on Hepatitis C virus, the EC50 was 0.083 µM.

As for `CN1CCN(Cc2ccc(NC(=O)c3ccc(OCCCCl)c([N+](=O)[O-])c3)cc2C(F)(F)F)CC1`, the selectivity ratio in data set [1] turned out to be 154. Besides, in the data set with Huh-7.5, the half-maximal cytotoxic concentration (CC50) worked out at 6.8 µM. Moreover, the EC50 with Hepatitis C virus is 0.044 µM. The median lethal dose (LD50) in data set [3] was below 100 mg/kg.

As to `CN(C)C1CN(Cc2ccc(NC(=O)c3ccc(OCCCl)c([N+](=O)[O-])c3)cc2C(F)(F)F)C1.Cl`, in data set [4], the solubility at 10 min stood at 7800 µg/mL.

On to `COc1ccc(NC(=O)c2ccc(OCCCCl)c([N+](=O)[O-])c2)cc1`, for which, in data set [1], the selectivity ratio was 17. This compound also showed an inhibition in data set [5] below 25%. The 50% cytotoxic concentration (CC50) in the data set with Huh-7.5 was found to be 39.7 µM. The concentration giving a half-maximal response (EC50) in the data set on Hepatitis C virus stood at 2.39 µM.

With `CCC(=O)Nc1cc(C(=O)Nc2ccc(N(C)C)cc2)ccc1OC`, the selectivity ratio in data set [1] is 66. In data set [5], the inhibition was below 25%. Besides, the cytotoxic concentration (CC50) in the data set on Huh-7.5 is 171 µM. For the same compound, the EC50 in the data set on Hepatitis C virus came out at 2.56 µM.

Consider `CCCOc1ccc(C(=O)Nc2ccc(OC)cc2)cc1NC(=O)CC`, for which the selectivity ratio in data set [1] was determined as 68. This compound also registered an inhibition in data set [5] of 25%. Moreover, the CC50 in the data set with Huh-7.5 was 106 µM. Also, the EC50 with Hepatitis C virus is 1.55 µM.

Consider `CCC(=O)Nc1cc(C(=O)Nc2ccc(OC)cc2)ccc1OC(C)C`, for which the selectivity ratio in data set [1] was determined as 103. The compound also displayed an inhibition in data set [5] below 25%. In addition, the cytotoxic concentration (CC50) in the data set with Huh-7.5 amounted to 113 µM. Besides, the EC50 in the data set with Hepatitis C virus came out at 1.1 µM.

For `CCC(=O)Nc1cc(C(=O)Nc2ccc(CN3CCN(C)CC3)c(C(F)(F)F)c2)ccc1OC`, in data set [1], the selectivity ratio stood at 24. Also, in data set [5], the inhibition is above 50%. In the data set on Huh-7.5, the CC50 was found to be 35.3 µM. In addition, the EC50 in the data set with Hepatitis C virus came out at 1.48 µM.
